Screening data deposited in PubChem BioAssay by The Scripps Research Institute Molecular Screening Center.
ABHD4 inh – ABHD4 inhibitors, primary screen, biochemical, fluorescence polarization, mouse; (Lyso)-N-acylphosphatidylethanolamine lipase (Mus musculus), Q8VD66; purified mABHD4, FP-Rh probe fluorescence polarization; inhibition, % at 8.92 µM; 0.54% of 370,000 active; AID 720543, 2013;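 active = inhibition exceeding the mean over every tested compound plus 3 SD, cut at about 30% in these data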
Target sequence (Q8VD66 whole entry, looked up): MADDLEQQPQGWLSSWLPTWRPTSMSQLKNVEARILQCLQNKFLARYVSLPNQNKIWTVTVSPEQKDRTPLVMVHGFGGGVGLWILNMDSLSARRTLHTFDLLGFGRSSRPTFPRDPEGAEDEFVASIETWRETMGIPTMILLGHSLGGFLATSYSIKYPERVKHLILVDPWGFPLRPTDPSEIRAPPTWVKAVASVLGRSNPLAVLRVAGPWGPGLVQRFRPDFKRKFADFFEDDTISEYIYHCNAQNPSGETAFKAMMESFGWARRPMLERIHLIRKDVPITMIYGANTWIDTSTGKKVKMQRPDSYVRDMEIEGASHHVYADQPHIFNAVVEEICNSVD
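Assay system: Wild-type mouse ABHD4 protein | Medium: HEPES pH 7.0 buffer, 150 mM NaCl, 0.01% Pluronic F-127 | Incubation: Enzyme–compound pre-incubation 45 min, then probe 60 min, both 25 °C | Technique: Fluorescence polarization with parallel and perpendicular emission, 525/598 nm | Evaluation: % inhibition of FP-Rh probe binding versus controls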
SIAE primary – human SIAE inhibitors, primary screen, biochemical, fluorescence polarization, FP-Rh probe, 1536-well HTS | inhibition, % at 9.66 µM | SIAE FP-Rh probe binding | Sialate O-acetylesterase (Homo sapiens), Q9HAT2 | 0.69% of 370,000 active;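 active = inhibition above a cutoff: mean of compounds within the control limits plus 3 SD of those, cut at about 17% in these data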
TCR-CD3 inh – inhibitors of human TCR-CD3 interaction, primary screen, biochemical, fluorescence, TAMRA-labeled TCR probe | inhibition, % at 9.4 µM | AID 651800, 2012 | 0.37% of 360,000 active; in the data active = inhibition above about 19%;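 also: recombinant mutant TCR 2C K166C tagged with TAMRA read by polarization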
rCAG binder – binders of r(CAG) RNA repeats, primary screen, biochemical, fluorescence | AID 651821, 2012 | r(CAG) RNA repeat, TO-PRO-1 dye displacement fluorescence | inhibition, % at 3 µM | 1.3% of 370,000 active;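 active = inhibition above the plate cutoff, the mean of all test compounds on that plate plus 3 SD, cut at about 35% in these data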;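 also: higher means more dye released from RNA so lower well fluorescence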
PRMT1 inh – PRMT1 methyltransferase inhibitors, primary screen, biochemical, fluorescence polarization. 1.3% of 370,000 active. inhibition, % at 2.79 µM. AID 652257, 2013. Protein arginine N-methyltransferase 1 (Homo sapiens), Q99873. recombinant PRMT1, activity-based probe fluorescence polarization;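 active = inhibition above about 21% made by adding two undisclosed values, limit read from the data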
rCAG bind conf – small molecules binding CAG repeat RNA – biochemical, fluorescence, confirmation. shares compounds with rCAG binder. r(CAG) RNA repeat, TO-PRO-1 dye displacement fluorescence. inhibition, % at 3 µM. 70% of 4,300 active. AID 652065, 2013;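 active = inhibition above a per-plate cutoff, the mean inhibition of sample wells plus 3 SD, cut at about 35% in these data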;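 also: loss of TO-PRO-1 fluorescence as compound displaces dye from 1x1 AA loop RNA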
dCAG dye counter – displacement of TO-PRO-1 from CAG DNA duplex, counter-screen for rCAG RNA repeat binder project, biochemical, fluorescence, TO-PRO-1 dye, d(CAG) DNA oligo. 94% of 4,300 active. inhibition, % at 3 µM. shares compounds with rCAG binder. d(CAG) DNA oligo TO-PRO-1 dye displacement;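 active = inhibition above its plate's cutoff, the mean test-well inhibition plus 3 SD, cut at about 4.8% in these data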;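 also: hits displace the dye from DNA and so lower well fluorescence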
Numbers stand for hits; i = inactive; nt = no result given. Shown are actives, neighbours in structure and some others; about 3.3% of the full set was active somewhere.

SMILES	ABHD4 inh	SIAE primary	TCR-CD3 inh	rCAG binder	PRMT1 inh	rCAG bind conf	dCAG dye counter
S=C(NCc1ccccc1)NC1CCSc2ccccc21 (stereo unspecified)	i	i	i	52.8	i	i	i
CCCS(=O)(=O)c1c(S(=O)(=O)CCC)c2c(N)cccn2c1C(=O)c1ccccc1	i	i	i	43	i	i	10
Cc1c(C(N)=O)cc([N+](=O)[O-])cc1[N+](=O)[O-]	i	i	i	i	i	nt	nt
COc1cc(/C=C/C(=O)O)ccc1OS(=O)(=O)c1c(C)c(C)cc(C)c1C	i	i	i	56	i	56	16
O=C(Nc1cc(S(=O)(=O)N2CCOCC2)ccc1O)c1ccc(S(=O)(=O)N2CCCCC2)cc1	i	i	i	40	i	37	10
Brc1ccc(Cn2nnc(-c3ccc(N4CCOCC4)cc3)n2)cc1	i	i	nt	i	i	nt	nt
COc1ccc(C(=O)NCCSCc2ccccc2Cl)cc1OC	i	i	i	80	i	i	i
COc1ccccc1NC(=O)c1ccc(NS(=O)(=O)c2ccc(F)c(Cl)c2)cc1	i	i	i	44	i	54	14
C[C@H]1C2CC(OC(=O)NCCCc3ccccc3)C(C2)[C@H]2CCCCN21 (stereo partly specified)	i	i	nt	i	i	nt	nt
O=C(C=Cc1ccco1)c1ccc2ccccc2c1	i	i	i	38.2	i	i	10.0
COc1ccccc1C1CC(c2cccs2)=NN1C(=O)CCC(=O)O (stereo unspecified)	i	i	i	i	i	nt	nt
COc1ccc(NS(=O)(=O)c2c(F)cccc2F)cc1S(=O)(=O)N1CCOCC1	i	i	i	i	i	nt	nt
CC1=C(C(=O)OC2CCCCC2)C(c2ccc(C)o2)C2=C(CCCC2=O)N1 (stereo unspecified)	i	i	i	i	i	nt	nt
O=C(O)Cn1nnc(-c2ccc(OCc3ccccc3Cl)cc2)n1	i	i	i	39	i	i	i
N#C/C(=N\Nc1cccc(C(F)(F)F)c1)C(=O)c1ccsc1	i	i	i	76	i	56	18
O=C1OC(c2cccs2)=N/C1=C\c1ccc(-c2ccccc2Cl)o1	i	i	i	40	i	37	16
C[C@@H]1/C=C/CC(=O)N[C@H](c2ccc3ccccc3c2)[C@H](C)/C=C/CC(=O)N[C@@H]1c1ccc2ccccc2c1	i	i	nt	i	i	nt	nt
COC(=O)CSc1nc(SCc2ccccc2Cl)nc2c1CCCC2	i	i	i	i	i	nt	nt
CCCC[C@@H]1C=C(C(=O)O)[C@H](c2ccc(Cl)cc2)N1S(=O)(=O)c1ccc(C)cc1	i	i	i	58	i	54	20
Fc1cccc2sc(Nc3nc4cc5c(cc4s3)OCO5)nc12	i	i	i	67	i	54	33
O=C(CN(Cc1ccccc1)S(=O)(=O)c1ccc(Br)cc1)N/N=C/c1ccccc1C(=O)O	i	i	i	51	i	57	15
COC(=O)C1=C(C)N(C)C(=NCc2ccc(OC)cc2)NC1c1ccccc1C(F)(F)F (stereo unspecified)	i	i	i	i	i	nt	nt
Cc1ccc(-c2nc(C3CCCN(S(=O)(=O)c4ccc(Cl)s4)C3)no2)cc1 (stereo unspecified)	i	i	nt	i	i	nt	nt
N#C/C(=N\Nc1ccc(S(=O)(=O)N2CCCCC2)cc1)C(N)=S	i	i	i	i	i	nt	nt
O=S(=O)(Nc1cccc(S(=O)(=O)N2CCCC2)c1)c1ccc(Cl)cc1	i	i	i	36	i	i	6.5
SMILES	ABHD4 inh	SIAE primary	TCR-CD3 inh	rCAG binder	PRMT1 inh	rCAG bind conf	dCAG dye counter
COC(=O)[C@]12C[C@H](CC(=O)N3CCSCC3)C(=O)N(Cc3cccc4ccccc34)C1=C[C@H](COCc1ccccc1)O[C@@H]2C	i	i	nt	i	i	nt	nt
O=S(=O)(Nc1ccc(-c2csc(-c3ccccc3)n2)cc1)c1ccccc1	i	i	i	i	i	nt	nt
CSCC[C@H](NC(=O)Cc1c(C)c2cc3c(C)c(C)oc3cc2oc1=O)C(=O)N[C@@H](C(=O)O)c1ccccc1	i	i	i	40	i	47	14
CCCc1cc(=O)oc2cc(C)cc(OCC(=O)N[C@@H](CSCc3ccccc3)C(=O)O)c12	i	i	i	61.9	i	50.2	13.4
O=C(Nc1ccc(S(=O)(=O)O)cc1)c1ccc2c(c1)S(=O)(=O)c1ccccc1C2=O	i	i	i	40	i	i	i
CCOC(=O)C1=C(CS(=O)(=O)c2ccccc2)NC(=O)NC1c1cc(OC)c(O)c(OC)c1 (stereo unspecified)	i	i	i	i	i	nt	nt
COc1ccc(OCC(=O)Nc2cccc(C(=O)Nc3ccccc3C(=O)O)c2)cc1	i	i	i	51	i	62	17
O=c1c2ccccc2nc(N/N=C/c2ccc(O)cc2)n1O	i	i	i	i	i	nt	nt
O=S(=O)(Nc1ccc(S(=O)(=O)N2CCCCC2)cc1)c1ccc(Br)s1	i	i	i	60	i	60	16
Cc1ccc(S(=O)(=O)NC(=O)C2(C)CCN2C(=O)Cc2ccc(C(C)(C)C)cc2)cc1 (stereo unspecified)	i	i	i	43.0	i	i	7.2
CC(C)c1ccc(Nc2n[nH]c(=S)s2)cc1	i	i	i	i	i	nt	nt
COc1ccc(/C(=N\Nc2ccccc2C(=O)O)c2ccccc2)cc1	i	i	i	50	i	43	12
O=C(NCC(c1cccs1)N1CCOCC1)c1ccccc1NS(=O)(=O)c1cc([N+](=O)[O-])ccc1Cl (stereo unspecified)	i	i	i	42.0	i	40.2	10.8
Nc1ccc2cc3ccccc3cc2c1	i	i	i	i	i	nt	nt
O=C1CCC[C@H]2C[C@H](NCc3cccs3)CC[C@]23CCCN13	i	i	nt	nt	i	nt	nt
COC(=O)c1sc(NC(=O)COc2ccccc2)nc1C	i	i	i	i	i	nt	nt
COc1ccc(CCC(=O)Nc2sccc2C#N)cc1	i	i	i	i	i	nt	nt
Nc1cccc([N+](=O)[O-])c1	i	i	i	i	i	nt	nt
Cc1ccc(NC(=S)NNC(=O)CSc2nc3ccccc3c(=O)n2-c2ccc(C)cc2)cc1	i	i	i	45	i	45	20
O=C(O)c1[nH]c2ccc(Br)cc2c1CCN1C(=O)c2cccc([N+](=O)[O-])c2C1=O	i	i	i	64.4	i	42.2	12.6
